{
  "source": "ChEMBL document CHEMBL4052710",
  "about": "(Bioorg Med Chem Lett, 2017)",
  "key": {"T47D [1]": {"tested_on": "T47D", "assay": "Growth inhibition of human T47D cells incubated for 72 hrs by CCK8 assay", "type": "functional, cell-based"}, "[2]": {"target": "CDK7/Cyclin H/MNAT1 (Homo sapiens) (UniProt P51946+P50613+P51948)", "assay": "Inhibition of human CDK7/CyclinH/MAT1 at 1 uM by enzymatic radiometric assay", "type": "protein-complex assay"}, "[3]": {"target": "CDK9/cyclin T1 (Homo sapiens) (UniProt O60563+P50750)", "assay": "Inhibition of human CDK9/CyclinT1 at 1 uM by enzymatic radiometric assay", "type": "protein-complex assay"}, "CDK4/Cyclin D3": {"target": "CDK4/Cyclin D3 (Homo sapiens, UniProt P11802)", "sequence (P11802 whole entry)": "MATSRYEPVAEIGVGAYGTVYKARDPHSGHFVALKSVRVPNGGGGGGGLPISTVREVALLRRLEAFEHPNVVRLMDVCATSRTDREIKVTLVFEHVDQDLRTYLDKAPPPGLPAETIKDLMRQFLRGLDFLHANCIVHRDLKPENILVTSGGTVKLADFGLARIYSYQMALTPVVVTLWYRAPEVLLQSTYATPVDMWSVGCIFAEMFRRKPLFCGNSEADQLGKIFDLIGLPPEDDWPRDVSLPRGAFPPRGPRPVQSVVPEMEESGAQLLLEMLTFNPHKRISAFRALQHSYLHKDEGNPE", "sequence (P30281 whole entry, further chain)": "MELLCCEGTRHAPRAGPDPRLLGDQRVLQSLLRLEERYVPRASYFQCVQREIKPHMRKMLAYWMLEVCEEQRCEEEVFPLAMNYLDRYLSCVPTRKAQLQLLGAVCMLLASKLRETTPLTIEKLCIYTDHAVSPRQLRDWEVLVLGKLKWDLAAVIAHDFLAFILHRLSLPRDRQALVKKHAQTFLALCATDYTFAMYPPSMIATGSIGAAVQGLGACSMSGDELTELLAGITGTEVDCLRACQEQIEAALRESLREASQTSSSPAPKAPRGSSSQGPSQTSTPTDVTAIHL", "assay": "Inhibition of human CDK4/CyclinD3 by enzymatic radiometric assay", "type": "protein-complex assay", "summary_of_the_method": "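CDK4 activity measured with the Eurofins KinaseProfiler. IC50 and inhibition values are means of two independent experiments.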"}, "T47D [4]": {"tested_on": "T47D", "assay": "Induction of cell cycle arrest in human T47D cells assessed as increase in G2 phase accumulation at 0.1 to 1 uM incubated for 24 hrs by flow cytometry", "type": "functional, cell-based", "summary_of_the_method": "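Cells were treated for 24 h with compound at 0.1, 0.5 and 1 µM, with LEE011 or vehicle (DMSO) alongside. Cell-cycle phase distribution was then determined by flow cytometry.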"}, "T47D [5]": {"tested_on": "T47D", "assay": "Induction of apoptosis in human T47D cells incubated for 48 hrs by annexin V-FITC and propidium iodide staining based flow cytometry", "type": "functional, cell-based"}, "4T1": {"tested_on": "4T1", "assay": "Antitumor activity against mouse 4T1 cells xenografted in BALB/C mouse assessed as inhibition of tumor growth at 50 to 150 mg/kg/day, ip dosed for 21 consecutive days", "type": "functional, organism-based", "summary_of_the_method": "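Cells implanted orthotopically into mammary fat pads of female BALB/c mice aged 6-8 weeks. Dosing began once tumours averaged 100 mm3: daily IP injection at 50, 100 or 150 mg/kg/day for 21 consecutive days, with a solvent control group. Tumour volume and body weight were followed, given as mean ± SD.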"}, "T47D [6]": {"tested_on": "T47D", "assay": "Induction of apoptosis in human T47D cells assessed as viable cells level at 5 uM incubated for 48 hrs by annexin V-FITC and propidium iodide staining based flow cytometry (reference value: 96%)", "type": "functional"}, "T47D [7]": {"tested_on": "T47D", "assay": "Induction of apoptosis in human T47D cells assessed as early apoptotic cells level at 0.25 uM incubated for 48 hrs by annexin V-FITC and propidium iodide staining based flow cytometry (reference value: 0.75%)", "type": "functional"}, "T47D [8]": {"tested_on": "T47D", "assay": "Induction of apoptosis in human T47D cells assessed as late apoptotic cells level at 0.25 uM incubated for 48 hrs by annexin V-FITC and propidium iodide staining based flow cytometry (reference value: 0.48%)", "type": "functional"}, "T47D [9]": {"tested_on": "T47D", "assay": "Induction of apoptosis in human T47D cells assessed as necrotic cells level at 0.25 uM incubated for 48 hrs by annexin V-FITC and propidium iodide staining based flow cytometry (reference value: 2.79%)", "type": "functional"}, "T47D [10]": {"tested_on": "T47D", "assay": "Induction of apoptosis in human T47D cells assessed as early apoptotic cells level at 0.5 uM incubated for 48 hrs by annexin V-FITC and propidium iodide staining based flow cytometry (reference value: 0.75%)", "type": "functional"}, "T47D [11]": {"tested_on": "T47D", "assay": "Induction of apoptosis in human T47D cells assessed as necrotic cells level at 0.5 uM incubated for 48 hrs by annexin V-FITC and propidium iodide staining based flow cytometry (reference value: 2.79%)", "type": "functional"}, "T47D [12]": {"tested_on": "T47D", "assay": "Induction of apoptosis in human T47D cells assessed as early apoptotic cells level at 1 uM incubated for 48 hrs by annexin V-FITC and propidium iodide staining based flow cytometry (reference value: 0.75%)", "type": "functional"}, "T47D [13]": {"tested_on": "T47D", "assay": "Growth inhibition of human T47D cells incubated for 72 hrs at 10 uM by CCK8 assay", "type": "functional", "conditions": "read-out: GI", "summary_of_the_method": "(§1)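 CCK8 viability assay on a panel of human cancer cell lines, with an initial screen at fixed concentrations of 1 µM and 10 µM.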"}, "T47D [14]": {"tested_on": "T47D", "assay": "Growth inhibition of human T47D cells incubated for 72 hrs at 1 uM by CCK8 assay", "type": "functional", "conditions": "read-out: GI", "summary_of_the_method": "as §1"}, "A549": {"tested_on": "A549", "assay": "Growth inhibition of human A549 cells incubated for 72 hrs at 1 uM by CCK8 assay", "type": "functional", "conditions": "A549, 72 h, read-out: GI", "summary_of_the_method": "as §1"}, "NCI-H460": {"tested_on": "NCI-H460", "assay": "Growth inhibition of human H460 cells incubated for 72 hrs at 10 uM by CCK8 assay", "type": "functional", "conditions": "NCI-H460, 72 h, read-out: GI", "summary_of_the_method": "as §1"}, "NCI-H1299 [15]": {"tested_on": "NCI-H1299", "assay": "Growth inhibition of human H1299 cells incubated for 72 hrs at 10 uM by CCK8 assay", "type": "functional", "conditions": "NCI-H1299, 72 h, read-out: GI", "summary_of_the_method": "as §1"}, "NCI-H1299 [16]": {"tested_on": "NCI-H1299", "assay": "Growth inhibition of human H1299 cells incubated for 72 hrs at 1 uM by CCK8 assay", "type": "functional", "conditions": "NCI-H1299, 72 h, read-out: GI", "summary_of_the_method": "as §1"}, "HeLa": {"tested_on": "HeLa", "assay": "Growth inhibition of human HeLa cells incubated for 72 hrs at 1 uM by CCK8 assay", "type": "functional", "conditions": "read-out: GI", "summary_of_the_method": "as §1"}, "OVCAR-5": {"tested_on": "OVCAR-5", "assay": "Growth inhibition of human OVCAR5 cells incubated for 72 hrs at 10 uM by CCK8 assay", "type": "functional", "conditions": "OVCAR-5, 72 h, read-out: GI", "summary_of_the_method": "as §1"}},
  "note": "Activity calls are given as the source filed them. No cut-off for these calls is given here.",
  "data": [
    {"smiles": "CN(C)C(=O)c1cc2cnc(Nc3ccc(NC(=O)C4(C(=O)Nc5ccc(F)cc5)CC4)cc3)nc2n1C1CCCC1", "values": [
      {"measurement": "IC50", "setting": "T47D [1]", "value": 358, "unit": "nM"},
      {"measurement": "inhibition", "setting": "[2]", "value": 7, "unit": "%"},
      {"measurement": "inhibition", "setting": "[3]", "value": 98, "unit": "%"},
      {"measurement": "IC50", "setting": "CDK4/Cyclin D3", "value": 142, "unit": "nM"},
      {"measurement": "Activity", "setting": "T47D [4]", "value": "Active"},
      {"measurement": "Activity", "setting": "T47D [5]", "value": "Dose-dependent effect"},
      {"measurement": "TGI", "setting": "4T1", "value": "Dose-dependent effect"},
      {"measurement": "Activity", "setting": "T47D [6]", "value": 85, "unit": "%"},
      {"measurement": "Activity", "setting": "T47D [7]", "value": 0.52, "unit": "%"},
      {"measurement": "Activity", "setting": "T47D [8]", "value": 3.28, "unit": "%"},
      {"measurement": "Activity", "setting": "T47D [9]", "value": 2.01, "unit": "%"},
      {"measurement": "Activity", "setting": "T47D [10]", "value": 0.65, "unit": "%"},
      {"measurement": "Activity", "setting": "T47D [11]", "value": 2.69, "unit": "%"},
      {"measurement": "Activity", "setting": "T47D [12]", "value": 3.16, "unit": "%"},
      {"measurement": "inhibition of growth at 10 µM", "setting": "T47D [13]", "value": 105, "unit": "%"},
      {"measurement": "inhibition of growth at 1 µM", "setting": "T47D [14]", "value": 74.7, "unit": "%"},
      {"measurement": "inhibition of growth at 1 µM", "setting": "A549", "value": 86.6, "unit": "%"},
      {"measurement": "inhibition of growth at 10 µM", "setting": "NCI-H460", "value": 102, "unit": "%"},
      {"measurement": "inhibition of growth at 10 µM", "setting": "NCI-H1299 [15]", "value": 90.8, "unit": "%"},
      {"measurement": "inhibition of growth at 1 µM", "setting": "NCI-H1299 [16]", "value": 93.3, "unit": "%"},
      {"measurement": "inhibition of growth at 1 µM", "setting": "HeLa", "value": 49.8, "unit": "%"},
      {"measurement": "inhibition of growth at 10 µM", "setting": "OVCAR-5", "value": 79.7, "unit": "%"}
    ]}
  ]
}
